The source made the active and inactive calls. No cut-off for these calls is given here.
Legend:
[1] = molecular target: Tyrosine-protein kinase SYK (Homo sapiens) (UniProt P43405); experiment: Inhibition of human SYK assessed as remaining activity at 10 uM in presence of ATP by radiometric kinase assay relative to control
[2] = AUC (0 to t) in BALB/C mouse spleen at 10 mg/kg, po by LC/MS-MS analysis; format: ADME, organism-based
[3] = molecular target: SRSF protein kinase 1 (Homo sapiens) (UniProt Q96SB4); experiment: Inhibition of human SRPK1 assessed as remaining activity at 10 uM in presence of ATP by radiometric kinase assay relative to control
SRSF protein kinase 1 (Homo sapiens), sequence (Q96SB4 whole entry): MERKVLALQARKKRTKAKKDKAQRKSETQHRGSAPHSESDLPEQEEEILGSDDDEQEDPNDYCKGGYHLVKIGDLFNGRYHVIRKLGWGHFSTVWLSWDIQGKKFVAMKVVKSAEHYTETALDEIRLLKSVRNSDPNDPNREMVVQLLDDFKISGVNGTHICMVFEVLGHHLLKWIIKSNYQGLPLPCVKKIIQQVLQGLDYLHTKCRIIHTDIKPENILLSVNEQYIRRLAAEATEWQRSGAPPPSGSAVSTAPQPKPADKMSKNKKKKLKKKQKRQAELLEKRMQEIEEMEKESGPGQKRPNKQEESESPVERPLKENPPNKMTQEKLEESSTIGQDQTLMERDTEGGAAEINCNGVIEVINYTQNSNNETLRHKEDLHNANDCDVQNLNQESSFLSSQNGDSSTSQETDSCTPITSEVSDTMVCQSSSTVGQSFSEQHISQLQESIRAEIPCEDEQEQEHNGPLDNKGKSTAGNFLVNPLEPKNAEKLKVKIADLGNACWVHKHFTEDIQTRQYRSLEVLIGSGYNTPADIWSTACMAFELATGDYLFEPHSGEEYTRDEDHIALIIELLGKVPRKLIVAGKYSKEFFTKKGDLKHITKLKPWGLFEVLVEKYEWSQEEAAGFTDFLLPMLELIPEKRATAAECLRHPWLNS

[4] = molecular target: MAP/microtubule affinity-regulating kinase 3 (Homo sapiens, UniProt P27448); experiment: Inhibition of human MARK3 at 10 uM in presence of ATP by radiometric kinase assay relative to control
[5] = Toxicity in Emu-Myc driven transgenic mouse transplant model of B-cell lymphoma assessed as change in body weight at 150 mg/kg, po administered for 9 days; format: organism-based; details: in vivo, 216 h, time 9 day
[6] = AUC (0 to infinity) in BALB/C mouse spleen at 10 mg/kg, iv by LC/MS-MS analysis; format: ADME, organism-based
[7] = Half life in BALB/C mouse spleen at 10 mg/kg, iv by LC/MS-MS analysis; format: ADME, organism-based
Outline: (§1)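 Female BALB/c mice received a single bolus of 10mg/kg, either i.v. or p.o. The oral vehicle was DPTW (10% DMSO, 20% PEG400, 5% Tween 80, 65% water). Plasma and spleen homogenates were extracted with methanol containing internal standards. Drug levels were measured by LC/MS-MS, and pharmacokinetic parameters were calculated from the concentration-time profiles.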

[8] = molecular target: Mitogen-activated protein kinase 1 (Homo sapiens) (UniProt P28482); experiment: Inhibition of human ERK2 assessed as remaining activity at 10 uM in presence of ATP by radiometric kinase assay relative to control
HT-29 = experiment: Induction of cell cycle arrest in etoposide induced human HT-29 cells assessed as increase in accumulation of cells at S phase at 1 to 5 uM incubated for 24 hrs by BrdU and PI staining based flow cytometry analysis; format: functional; details: dose 1-5 µM
Outline: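 HT29 cells exposed for 24h, stained with bromodeoxyuridine and propidium iodide, and cell-cycle distribution measured by flow cytometry.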

[9] = molecular target: Serine/threonine-protein kinase Sgk1 (Homo sapiens) (UniProt O00141); experiment: Inhibition of human SGK1 assessed as remaining activity at 10 uM in presence of ATP by radiometric kinase assay relative to control
Serine/threonine-protein kinase Sgk1 (Homo sapiens), sequence (O00141 whole entry): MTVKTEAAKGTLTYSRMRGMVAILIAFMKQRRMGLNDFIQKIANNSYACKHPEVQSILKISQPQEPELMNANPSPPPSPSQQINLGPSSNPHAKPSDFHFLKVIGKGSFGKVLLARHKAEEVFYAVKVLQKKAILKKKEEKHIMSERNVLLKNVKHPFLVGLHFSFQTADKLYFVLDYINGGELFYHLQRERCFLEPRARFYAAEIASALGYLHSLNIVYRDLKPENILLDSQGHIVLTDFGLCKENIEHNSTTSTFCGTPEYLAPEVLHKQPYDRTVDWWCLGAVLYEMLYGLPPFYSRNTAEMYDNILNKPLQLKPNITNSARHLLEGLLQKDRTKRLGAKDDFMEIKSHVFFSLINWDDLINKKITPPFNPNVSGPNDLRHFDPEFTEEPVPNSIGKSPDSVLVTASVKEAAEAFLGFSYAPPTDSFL

[10] = molecular target: Mitogen-activated protein kinase kinase kinase 1 (Homo sapiens) (UniProt Q13233); experiment: Inhibition of human MEKK1 assessed as remaining activity at 10 uM in presence of ATP by radiometric kinase assay relative to control
[11] = molecular target: Homeodomain-interacting protein kinase 2 (Homo sapiens) (UniProt Q9H2X6); experiment: Inhibition of human HIPK2 assessed as remaining activity at 10 uM in presence of ATP by radiometric kinase assay relative to control
Homeodomain-interacting protein kinase 2 (Homo sapiens), sequence (Q9H2X6 whole entry, looked up): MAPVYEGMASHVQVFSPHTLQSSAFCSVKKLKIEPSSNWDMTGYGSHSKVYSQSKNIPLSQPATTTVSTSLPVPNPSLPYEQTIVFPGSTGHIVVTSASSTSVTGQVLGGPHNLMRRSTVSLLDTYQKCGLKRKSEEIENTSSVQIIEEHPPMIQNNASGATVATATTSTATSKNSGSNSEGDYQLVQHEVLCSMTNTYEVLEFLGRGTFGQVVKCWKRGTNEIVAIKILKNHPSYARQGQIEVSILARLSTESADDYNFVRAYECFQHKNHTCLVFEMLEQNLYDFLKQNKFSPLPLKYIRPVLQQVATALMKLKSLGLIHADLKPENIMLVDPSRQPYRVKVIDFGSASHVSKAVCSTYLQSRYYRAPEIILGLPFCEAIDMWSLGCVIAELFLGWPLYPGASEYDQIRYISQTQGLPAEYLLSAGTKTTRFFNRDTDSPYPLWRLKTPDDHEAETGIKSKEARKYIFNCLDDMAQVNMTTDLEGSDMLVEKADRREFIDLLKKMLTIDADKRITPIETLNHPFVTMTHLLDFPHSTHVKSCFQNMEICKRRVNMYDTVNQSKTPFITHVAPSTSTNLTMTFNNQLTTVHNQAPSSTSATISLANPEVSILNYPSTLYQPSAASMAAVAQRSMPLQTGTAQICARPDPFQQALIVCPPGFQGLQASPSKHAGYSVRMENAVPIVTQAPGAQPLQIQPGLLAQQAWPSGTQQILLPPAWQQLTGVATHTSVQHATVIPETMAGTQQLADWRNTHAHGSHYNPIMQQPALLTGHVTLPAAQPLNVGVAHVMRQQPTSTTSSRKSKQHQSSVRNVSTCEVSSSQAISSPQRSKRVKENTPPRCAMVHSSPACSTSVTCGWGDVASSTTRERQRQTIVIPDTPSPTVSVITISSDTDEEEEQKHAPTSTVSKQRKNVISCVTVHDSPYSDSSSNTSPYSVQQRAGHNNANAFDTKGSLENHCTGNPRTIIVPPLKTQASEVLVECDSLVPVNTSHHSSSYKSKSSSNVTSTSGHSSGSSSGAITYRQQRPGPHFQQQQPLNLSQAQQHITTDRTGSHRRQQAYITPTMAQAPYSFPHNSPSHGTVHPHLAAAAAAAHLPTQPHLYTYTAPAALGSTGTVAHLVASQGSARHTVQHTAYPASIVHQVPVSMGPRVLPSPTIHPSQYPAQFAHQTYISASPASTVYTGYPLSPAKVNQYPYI

Homo sapiens = species: Homo sapiens; experiment: Inhibition of human AMPK assessed as remaining activity at 10 uM in presence of ATP by radiometric kinase assay relative to control
[12] = molecular target: Serine/threonine-protein kinase pim-1 (Homo sapiens) (UniProt P11309); experiment: Inhibition of human PIM1 assessed as remaining activity at 10 uM in presence of ATP by radiometric kinase assay relative to control
[13] = molecular target: RAC-alpha serine/threonine-protein kinase (Homo sapiens) (UniProt P31749); experiment: Inhibition of human PKBa assessed as remaining activity at 10 uM in presence of ATP by radiometric kinase assay relative to control
[14] = Half life in BALB/C mouse plasma at 10 mg/kg, po by LC/MS-MS analysis; format: ADME, organism-based; outline: as §1
Mus musculus [15] = experiment: In vivo inhibition of CHK1 in CRTac:Ncr-Fox1 mouse xenografted with human HT-29 cells assessed as reduction of phosphorylation of CDK1 on Y15 at 100 mg/kg, po administered for 24 hrs by Western blotting analysis; format: functional, organism-based
Outline: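 HT29 s.c. xenografts in female athymic nude mice. Single gemcitabine dose 100mg/kg i.v. on day 0, then one inhibitor dose 50 or 100mg/kg p.o. (DPTW vehicle) 24h later. Tumors taken 24h after the last dose, western blotted, and signals quantified by normalizing to GAPDH.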

[16] = molecular target: Dual specificity tyrosine-phosphorylation-regulated kinase 3 (Homo sapiens) (UniProt O43781); experiment: Inhibition of human DYRK3 assessed as remaining activity at 10 uM in presence of ATP by radiometric kinase assay relative to control
Dual specificity tyrosine-phosphorylation-regulated kinase 3 (Homo sapiens), sequence (O43781 whole entry): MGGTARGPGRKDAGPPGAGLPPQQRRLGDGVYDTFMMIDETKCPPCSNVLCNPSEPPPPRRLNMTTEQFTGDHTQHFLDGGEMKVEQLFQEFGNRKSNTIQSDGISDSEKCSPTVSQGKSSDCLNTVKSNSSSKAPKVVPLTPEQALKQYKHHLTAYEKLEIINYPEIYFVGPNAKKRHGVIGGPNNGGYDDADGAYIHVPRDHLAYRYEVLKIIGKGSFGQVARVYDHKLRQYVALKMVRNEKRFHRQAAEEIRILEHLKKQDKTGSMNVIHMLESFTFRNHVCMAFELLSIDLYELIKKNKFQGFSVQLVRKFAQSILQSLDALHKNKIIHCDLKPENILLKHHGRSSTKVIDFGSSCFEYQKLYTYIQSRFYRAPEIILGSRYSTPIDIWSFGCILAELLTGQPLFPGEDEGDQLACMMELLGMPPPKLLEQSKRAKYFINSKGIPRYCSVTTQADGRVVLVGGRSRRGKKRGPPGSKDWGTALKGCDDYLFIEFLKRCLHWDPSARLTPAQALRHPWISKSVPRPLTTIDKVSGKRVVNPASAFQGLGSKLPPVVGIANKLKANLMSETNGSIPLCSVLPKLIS

[17] = molecular target: Serine/threonine-protein kinase 33 (Homo sapiens) (UniProt Q9BYT3); experiment: Inhibition of human STK33 assessed as remaining activity at 10 uM in presence of ATP by radiometric kinase assay relative to control
Serine/threonine-protein kinase 33 (Homo sapiens), sequence (Q9BYT3 whole entry, looked up): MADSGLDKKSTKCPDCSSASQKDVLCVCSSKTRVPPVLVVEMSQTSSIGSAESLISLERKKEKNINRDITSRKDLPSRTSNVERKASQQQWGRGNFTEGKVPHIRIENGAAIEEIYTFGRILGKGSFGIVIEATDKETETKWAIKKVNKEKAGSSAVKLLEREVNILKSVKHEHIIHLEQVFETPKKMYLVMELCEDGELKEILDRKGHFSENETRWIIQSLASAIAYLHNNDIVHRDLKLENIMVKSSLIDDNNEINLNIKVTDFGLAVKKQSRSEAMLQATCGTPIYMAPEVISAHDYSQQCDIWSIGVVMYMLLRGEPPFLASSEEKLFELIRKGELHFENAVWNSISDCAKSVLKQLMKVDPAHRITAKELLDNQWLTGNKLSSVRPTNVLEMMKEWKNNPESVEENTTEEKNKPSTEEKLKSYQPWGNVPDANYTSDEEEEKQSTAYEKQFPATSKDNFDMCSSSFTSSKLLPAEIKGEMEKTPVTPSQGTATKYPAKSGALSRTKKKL

[18] = molecular target: Ribosomal protein S6 kinase alpha-5 (Homo sapiens) (UniProt O75582); experiment: Inhibition of human MSK1 assessed as remaining activity at 10 uM in presence of ATP by radiometric kinase assay relative to control
Ribosomal protein S6 kinase alpha-5 (Homo sapiens), sequence (O75582 whole entry, looked up): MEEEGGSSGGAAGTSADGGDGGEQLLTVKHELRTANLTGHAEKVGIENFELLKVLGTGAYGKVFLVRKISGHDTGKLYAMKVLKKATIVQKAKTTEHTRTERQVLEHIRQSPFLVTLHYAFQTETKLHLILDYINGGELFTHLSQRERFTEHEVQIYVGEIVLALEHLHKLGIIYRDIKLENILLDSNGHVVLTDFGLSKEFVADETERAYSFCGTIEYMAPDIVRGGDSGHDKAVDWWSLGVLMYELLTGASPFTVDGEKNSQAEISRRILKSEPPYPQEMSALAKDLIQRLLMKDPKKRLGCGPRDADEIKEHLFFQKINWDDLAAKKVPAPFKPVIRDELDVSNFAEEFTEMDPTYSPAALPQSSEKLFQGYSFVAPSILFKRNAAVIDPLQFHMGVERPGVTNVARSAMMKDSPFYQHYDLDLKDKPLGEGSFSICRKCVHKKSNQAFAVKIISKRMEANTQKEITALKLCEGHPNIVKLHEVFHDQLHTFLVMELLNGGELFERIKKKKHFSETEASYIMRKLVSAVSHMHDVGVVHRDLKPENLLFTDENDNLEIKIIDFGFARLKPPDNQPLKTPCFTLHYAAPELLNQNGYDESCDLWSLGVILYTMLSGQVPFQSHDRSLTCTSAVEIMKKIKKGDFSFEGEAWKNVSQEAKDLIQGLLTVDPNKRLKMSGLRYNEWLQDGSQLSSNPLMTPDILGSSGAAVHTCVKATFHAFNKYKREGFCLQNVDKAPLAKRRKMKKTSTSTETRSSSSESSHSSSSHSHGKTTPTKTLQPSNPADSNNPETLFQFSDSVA

Mus musculus [19] = experiment: In vivo inhibition of total CHK1 in CRTac:Ncr-Fox1 athymic mouse xenografted with human Calu-6 cells at 150 mg/kg, po in presence of gemcitabine and carboplatin by ELISA analysis; format: functional, organism-based
[20] = Half life in BALB/C mouse spleen at 10 mg/kg, po by LC/MS-MS analysis; format: ADME, organism-based; outline: as §1
[21] = Toxicity in Emu-Myc driven transgenic mouse transplant model of B-cell lymphoma assessed as increase in weight of spleen at 150 mg/kg, po administered for 9 days; format: organism-based; details: in vivo, 216 h, time 9 day
[22] = Toxicity in Emu-Myc driven transgenic mouse transplant model of B-cell lymphoma assessed as reduction in weight of the brachial/axillary lymph nodes at 150 mg/kg, po administered for 9 days; format: organism-based; details: in vivo, 216 h, time 9 day
[23] = Toxicity in CRTac:Ncr-Fox1 mouse xenografted with human Calu-6 cells assessed as body weight at 150 mg/kg, po administered for 3 days in presence of gemcitabine relative to control; format: organism-based; details: in vivo, 72 h, time 3 day
[24] = molecular target: Inhibitor of nuclear factor kappa-B kinase subunit epsilon (Homo sapiens) (UniProt Q14164); experiment: Inhibition of human IKKe assessed as remaining activity at 10 uM in presence of ATP by radiometric kinase assay relative to control
Inhibitor of nuclear factor kappa-B kinase subunit epsilon (Homo sapiens), sequence (Q14164 whole entry): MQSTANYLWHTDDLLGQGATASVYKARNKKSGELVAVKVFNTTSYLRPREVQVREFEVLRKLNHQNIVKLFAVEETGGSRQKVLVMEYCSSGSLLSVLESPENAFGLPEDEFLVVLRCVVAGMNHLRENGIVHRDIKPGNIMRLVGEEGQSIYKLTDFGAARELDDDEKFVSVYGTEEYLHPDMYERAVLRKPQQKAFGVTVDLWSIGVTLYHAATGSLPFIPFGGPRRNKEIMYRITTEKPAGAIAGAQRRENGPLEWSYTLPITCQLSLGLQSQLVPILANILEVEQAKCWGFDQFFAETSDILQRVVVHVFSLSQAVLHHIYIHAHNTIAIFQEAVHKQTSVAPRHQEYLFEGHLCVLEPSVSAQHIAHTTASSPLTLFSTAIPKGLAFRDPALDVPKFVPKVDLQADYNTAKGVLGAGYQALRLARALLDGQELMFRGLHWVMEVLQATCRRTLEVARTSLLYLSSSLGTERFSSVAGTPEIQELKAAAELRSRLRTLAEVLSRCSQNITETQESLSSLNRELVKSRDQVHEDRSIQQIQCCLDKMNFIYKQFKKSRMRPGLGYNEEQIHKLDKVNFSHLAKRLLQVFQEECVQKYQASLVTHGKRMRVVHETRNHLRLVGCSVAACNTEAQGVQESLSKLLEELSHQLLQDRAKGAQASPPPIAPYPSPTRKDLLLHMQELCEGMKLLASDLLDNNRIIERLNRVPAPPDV

[25] = molecular target: Dual specificity protein kinase CLK2 (Homo sapiens, UniProt P49760); experiment: Inhibition of human CLK2 assessed as remaining activity at 10 uM in presence of ATP by radiometric kinase assay relative to control
[26] = molecular target: Fibroblast growth factor receptor 1 (Homo sapiens) (UniProt P11362); experiment: Inhibition of human FGF-R1 assessed as remaining activity at 10 uM in presence of ATP by radiometric kinase assay relative to control
[27] = molecular target: MAP kinase-interacting serine/threonine-protein kinase 2 (Homo sapiens) (UniProt Q9HBH9); experiment: Inhibition of human MNK2 assessed as remaining activity at 10 uM in presence of ATP by radiometric kinase assay relative to control

SMILES: N#Cc1cnc(Nc2cc(NC[C@H]3CNCCO3)c(C(F)(F)F)cn2)cn1 [SRA-737]
- Activity [1]: 84%
- AUC(0-t) [2]: 222 µM·h
- Activity [3]: 82%
- inhibition [4]: 87%
- Activity [5]: Non-Toxic
- AUC(0-inf) [6]: 262 µM·h
- half-life [7]: 2.76 h
- Activity [8]: 98%
- Activity (HT-29): Active
- Activity [9]: 87%
- Activity [10]: 77%
- Activity [11]: 92%
- Activity (Homo sapiens): 32%
- Activity [12]: 56%
- Activity [13]: 93%
- half-life [14]: 2.85 h
- Activity (Mus musculus [15]): Active
- Activity [16]: 24%
- Activity [17]: 39%
- Activity [18]: 30%
- inhibition (Mus musculus [19]): Active
- half-life [20]: 3.11 h
- Activity [21]: Toxic
- Activity [22]: Toxic
- Activity [23]: 98%
- Activity [24]: 102%
- Activity [25]: 6%
- Activity [26]: 33%
- Activity [27]: 75%
